SMILES strings stand for the structures.

Broadly, the Inhibition is the drop in the measured response relative to a control, in per cent.

This experiment deals with T1, NAD-dependent protein deacetylase sirtuin-2 (Homo sapiens, UniProt Q8IXJ6).
T1 sequence (Q8IXJ6 whole entry): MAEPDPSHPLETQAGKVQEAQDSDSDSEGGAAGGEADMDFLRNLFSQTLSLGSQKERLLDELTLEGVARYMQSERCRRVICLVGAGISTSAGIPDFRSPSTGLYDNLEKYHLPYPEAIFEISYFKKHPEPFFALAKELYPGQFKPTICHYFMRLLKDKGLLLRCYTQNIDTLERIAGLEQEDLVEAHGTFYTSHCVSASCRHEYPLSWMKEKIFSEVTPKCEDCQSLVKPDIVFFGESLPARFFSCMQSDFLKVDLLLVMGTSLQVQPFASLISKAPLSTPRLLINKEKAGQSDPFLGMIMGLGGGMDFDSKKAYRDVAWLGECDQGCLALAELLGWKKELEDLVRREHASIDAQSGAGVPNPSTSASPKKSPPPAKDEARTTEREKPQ
The experiment is described as follows: Inhibition of recombinant GST-tagged SIRT2 at 200 uM after 1 hr by Fluor de Lys-based fluorescence assay. The method in brief: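 Single-point Fluor de Lys test at 200 μM: GST-SIRT1 (40 μM KI177 substrate) or GST-SIRT2 (138 μM KI179 substrate), 500 μM NAD+, BSA-supplemented buffer, 5 min rt preincubation, enzyme-started 1 h at 37 °C. Developer with 2 mM nicotinamide 45 min 37 °C; fluorescence ex 355/em 460 nm. Percent inhibition ± standard deviation.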
`CC(=S)NCCCC[C@H](NC(=O)[C@H](N)Cc1ccccc1)C(=O)N[C@@H](C)C(=O)O`: the Inhibition came to 22.4%.
For `CC(=S)NCCCC[C@H](NC(=O)OCc1ccccc1)C(=O)NC1CCCCC1` the value was 57.2%; for `CC(=S)NCCCC[C@H](N)C(=O)N[C@@H](C)C(=O)O`, 2%.
